Results on 17 compounds are retold here after ChEMBL document CHEMBL4152190, “Microwave-assisted one-pot synthesis of new phenanthrene fused-tetrahydrodibenzo-acridinones as potential cytotoxic and apoptosis inducing agents” (Eur J Med Chem, 2018).

In one assay the test system is HT-1080. In words: Cytotoxicity against human HT1080 cells after 48 hrs by MTT assay. Type of assay: functional, cell-based. Conditions: HT-1080, 48 h. An outline of the steps: (§1)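 ATCC lines grown in DMEM or RPMI with 10% FBS and antibiotic-antimycotic, 37 °C, 5% CO2. Seeded at 3×10^4 cells/well, 24 h before dosing with vehicle (DMSO) controls. […] Cisplatin as reference.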

A further assay has as its system HEK-293T. The assay can be described thus: Cytotoxicity against human HEK293T cells after 48 hrs by MTT assay. Type of assay: cell-based. Put shortly:
as §1
On the technique in general: Tetrazolium assays rely on reduction of a dye to a coloured formazan, in cell work by metabolically active cells.

A further assay has as its system PC-3. The assay can be described thus: Cytotoxicity against human PC3 cells after 48 hrs by MTT assay. The assay is classed as functional, cell-based. The settings on record: PC-3, 48 h. Put shortly:
as §1

The subject of the next assay is HeLa. The assay can be described thus: Cytotoxicity against human HeLa cells after 48 hrs by MTT assay. Type of assay: functional, cell-based. Put shortly:
as §1

A further assay deals with SK-OV-3. In words: Cytotoxicity against human SKOV3 cells after 48 hrs by MTT assay. The settings on record: SK-OV-3, 48 h. Type of assay: functional, cell-based. An outline of the steps: as §1

The IC50 is the midpoint of a concentration-inhibition curve. Low values mean higher potency, high ones lower potency. With `COc1cc2c3c(c4cc(OC)c(OC)cc4c2cc1OC)C(c1ccc(C(C)C)cc1)C1=C(CC(C)(C)CC1=O)N3` (stereo not given), the half-inhibitory concentration (IC50) is 32.3 µM with HT-1080; 25.7 µM in the assay with HEK-293T; more than 50 µM in the assay on PC-3; more than 50 µM in the assay with HeLa; 11.5 µM with SK-OV-3.
On to `COc1ccc(C2C3=C(CCCC3=O)Nc3c2c2cc(OC)c(OC)cc2c2cc(OC)c(OC)cc32)cc1OC` (stereo not given), for which the half-maximal inhibitory concentration (IC50) in the assay on HT-1080 is 25.7 µM; with HEK-293T it was more than 50 µM; with PC-3, more than 50 µM; with HeLa it was more than 50 µM; in the assay with SK-OV-3 it was 11.5 µM.
Regarding `COc1ccc(C2C3=C(CC(C)(C)CC3=O)Nc3c2c2cc(OC)c(OC)cc2c2cc(OC)c(OC)cc32)cc1OC` (stereo not given), the IC50 stood at 21.3 µM with HT-1080; 43.5 µM in the assay with HEK-293T; 17.6 µM in the assay with PC-3; 28.1 µM in the assay with HeLa; 13.7 µM in the assay with SK-OV-3.
For `COc1cc2c3c(c4cc(OC)c(OC)cc4c2cc1OC)C(c1cccc2ccccc12)C1=C(CCCC1=O)N3` (stereo not given) the same measures were 3.83 µM, 14.4 µM, 5.31 µM, 6.87 µM and 2.67 µM.
For the compound `COc1cc(C2C3=C(CC(C)(C)CC3=O)Nc3c2c2cc(OC)c(OC)cc2c2cc(OC)c(OC)cc32)ccc1O` (stereo not given), the half-inhibitory concentration (IC50) in the assay with HT-1080 is 9.83 µM; in the assay with HEK-293T it was more than 50 µM; in the assay with PC-3 it was 23.8 µM; in the assay on HeLa, 11.7 µM; with SK-OV-3, 13.6 µM.
For the compound `COc1cc2c3c(c4cc(OC)c(OC)cc4c2cc1OC)C(c1ccc(C(F)(F)F)cc1)C1=C(CC(C)(C)CC1=O)N3` (stereo not given), the IC50 in the assay with HT-1080 is 15.6 µM; in the assay with HEK-293T, 35.7 µM; in the assay on PC-3, 31.4 µM; with HeLa it was more than 50 µM; in the assay on SK-OV-3, 18.6 µM.
In the same order, the values of `COc1cc2c3c(c4cc(OC)c(OC)cc4c2cc1OC)C(c1ccc(Br)cc1)C1=C(CC(C)(C)CC1=O)N3` (stereo not given) are 11.6 µM, 36.3 µM, 12.4 µM, 31.6 µM and 15.5 µM.
For `COc1cc2c3c(c4cc(OC)c(OC)cc4c2cc1OC)C(c1cc(OC)c(OC)c(OC)c1)C1=C(CC(C)(C)CC1=O)N3` (stereo not given) the same measures were 16.3 µM, 29.2 µM, 8.9 µM, 12.1 µM and 10.8 µM.
For the compound `COc1cc2c3c(c4cc(OC)c(OC)cc4c2cc1OC)C(c1cccs1)C1=C(CC(C)(C)CC1=O)N3` (stereo not given), the IC50 amounted to 5.87 µM in the assay on HT-1080; 18.9 µM with HEK-293T; 7.1 µM in the assay on PC-3; 2.28 µM in the assay with HeLa; 1.6 µM in the assay with SK-OV-3.
Regarding `COc1cc2c3c(c4cc(OC)c(OC)cc4c2cc1OC)C(c1ccc(Cl)cc1)C1=C(CC(C)(C)CC1=O)N3` (stereo not given), the concentration for half-maximal inhibition (IC50) in the assay on HT-1080 was 30.1 µM; in the assay on HEK-293T, more than 50 µM; in the assay on PC-3, more than 50 µM; with HeLa, 38.8 µM; in the assay with SK-OV-3 it was 15.9 µM.
Consider `COc1cc2c3c(c4cc(OC)c(OC)cc4c2cc1OC)C(c1cc(OC)c(O)c(OC)c1)C1=C(CC(C)(C)CC1=O)N3` (stereo not given), for which the IC50 with HT-1080 was 7.64 µM; with HEK-293T it was more than 50 µM; with PC-3, 6.84 µM; in the assay on HeLa, 9.42 µM; in the assay with SK-OV-3, 6.5 µM.
For `COc1cc2c3c(c4cc(OC)c(OC)cc4c2cc1OC)C(c1cccs1)C1=C(CCCC1=O)N3` (stereo not given) the same measures were 3.78 µM, 15.5 µM, 5.89 µM, 2.46 µM and 2.35 µM.
With `COc1ccc(C2C3=C(CCCC3=O)Nc3c2c2cc(OC)c(OC)cc2c2cc(OC)c(OC)cc32)cc1` (stereo not given), the IC50 in the assay on HT-1080 was found to be 2.62 µM; in the assay with HEK-293T, 28.3 µM; in the assay with PC-3, 5.79 µM; in the assay with HeLa, 2.62 µM; in the assay on SK-OV-3, 0.61 µM.
For the compound `COc1cc2c3c(c4cc(OC)c(OC)cc4c2cc1OC)C(c1ccc(C(C)C)cc1)C1=C(CCCC1=O)N3` (stereo not given), the IC50 was determined as 11.7 µM in the assay with HT-1080; 41.5 µM in the assay with HEK-293T; 5.67 µM in the assay on PC-3; 13.6 µM with HeLa; 4.81 µM with SK-OV-3.
On to `COc1cc2c3c(c4cc(OC)c(OC)cc4c2cc1OC)C(c1sccc1C)C1=C(CC(C)(C)CC1=O)N3` (stereo not given), for which the IC50 in the assay with HT-1080 was determined as 8.85 µM; with HEK-293T, 33.5 µM; in the assay on PC-3, 21.6 µM; with HeLa it was 3.7 µM; in the assay on SK-OV-3 it was 2.89 µM.
On to `COc1cc2c3c(c4cc(OC)c(OC)cc4c2cc1OC)C(c1ccc2c(c1)OCO2)C1=C(CC(C)(C)CC1=O)N3` (stereo not given), for which the IC50 was 4.32 µM with HT-1080; 24.6 µM with HEK-293T; 7.7 µM with PC-3; 1.35 µM in the assay on HeLa; 4.66 µM in the assay on SK-OV-3.
`COc1cc2c3c(c4cc(OC)c(OC)cc4c2cc1OC)C(c1ccc(C)cc1)C1=C(CCCC1=O)N3` (stereo not given): the IC50 with HT-1080 came out at 5.63 µM; in the assay on HEK-293T it was 38.9 µM; with PC-3, 7.17 µM; in the assay on HeLa, 4.79 µM; in the assay on SK-OV-3, 1.62 µM.
